Experimental findings from ChEMBL document CHEMBL4342521 (J Med Chem, 2020) are described below.

The test system of assay [1] is SN12C. In words: Antiproliferative activity against human SN12C cells assessed as reduction in cell viability after 48 hrs by CellTiter-Blue assay. Format: functional. As to conditions: read-out: LC50 (the source's name). Put shortly:
(§1)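 Cells grown in RPMI1640 with 10% FBS at 37 °C, 5% CO₂. 5,000–10,000 cells/well were pre-incubated overnight, and a time-zero CellTiter-Blue read was taken. Six 10-fold dilutions (top final 10 μM) were applied for 48 h, followed by 0.125 mg/mL CellTiter-Blue for 2–4 h. Resorufin fluorescence was read at ex 560/em 590 nm. […] Triplicates.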
Background: Alamar Blue is a resazurin reagent that responds to reducing activity.

The subject of assay [2] is MDA-MB-231. In words: Antiproliferative activity against human MDA-MB-231 cells assessed as reduction in cell viability after 48 hrs by CellTiter-Blue assay. The note with it: MDA-MB-231, 48 h, read-out: LC50 (the source's name). The format is functional. Summed up: as §1
Assay [3] has as its target Histone deacetylase 8 (Homo sapiens, UniProt Q9BY41). In words: Inhibition of recombinant full length human C-terminal His-tagged HDAC8 expressed in baculovirus infected Sf9 cells using Boc-Lys (trifluoroacetyl)-AMC as substrate preincubated for 1 hr followed by substrate addition and measured after 2 hrs by fluorescence based micro plate reader analysis. Summed up:
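Recombinant HDAC8 preincubated with test agent at 30 °C for 1 h. Boc-Lys(trifluoroacetyl)-AMC added (final 50 μM), 2 h at 30 °C. Stopped with trypsin/TSA developer for 30 min; fluorescence read at 360/460 nm. Inhibition relative to control wells; IC50 by variable-slope fit.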

Assay [4] deals with UACC-257. The experiment in a line: Antiproliferative activity against human UACC257 cells assessed as reduction in cell viability after 48 hrs by CellTiter-Blue assay. The format is functional. The note with it: UACC-257, 48 h, read-out: LC50 (the source's name). Summed up: (§2)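 NCI-60 panel lines grown in RPMI1640 with 10% FBS at 37 °C, 5% CO₂. Seeded at 5,000–10,000 cells/well and pre-incubated overnight. Exposed for 48 h to six 10-fold dilutions (top final 10 μM), with a time-zero plate read at dosing. CellTiter-Blue (0.125 mg/mL) for 2–4 h, fluorescence 560/590 nm, triplicate curves.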

For assay [5], the system named is OVCAR-8. The experiment in a line: Antiproliferative activity against human OVCAR8 cells assessed as reduction in cell viability after 48 hrs by CellTiter-Blue assay. Format: functional. As to conditions: OVCAR-8, 48 h, read-out: LC50 (the source's name). Put shortly:
as §1

Assay [6] deals with HL-60. In words: Upregulation of P21WAF1/Cip1 protein expression in p53 null human HL60 cells harboring wild type FLT3 at 50 to 200 nM after 24 hrs by Western blot analysis. Format: functional, cell-based. Put shortly:
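RS4;11 cells were cultured in RPMI-1640 with 10% FBS and HL-60 cells in IMDM with 20% FBS. Cells were plated at 1,500,000 per well, grown 12 h, then drug-treated. Lysis was in RIPA buffer with sonication and centrifugation, and loading was normalized by BCA. Lysates were run on 4–12% Bis-Tris gels in MES buffer and transferred, and membranes were probed overnight at 4 °C with 1/1000 primary antibodies.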

Assay [7] has as its system NCI/ADR-RES. The experiment in a line: Antiproliferative activity against human NCI/ADR-RES cells assessed as reduction in cell viability after 48 hrs by CellTiter-Blue assay. Format: functional. As to conditions: read-out: LC50 (the source's name). Summed up: as §1
For assay [8], the system named is HT-29. In words: Antiproliferative activity against human HT-29 cells assessed as reduction in cell viability after 48 hrs by CellTiter-Blue assay. The format is functional. As to conditions: HT-29, 48 h, read-out: LC50 (the source's name). Summed up:
as §1

Assay [9] relates to SNB-19. In words: Antiproliferative activity against human SNB19 cells assessed as reduction in cell viability after 48 hrs by CellTiter-Blue assay. As to conditions: SNB-19, 48 h, read-out: LC50 (the source's name). The format is functional. Summed up: as §1
In assay [10] the test system is MV4-11. In words: Induction of apoptosis in human MV4-11 cells harboring wild type p53/FLT3-ITD mutant assessed as upregulation of P21WAF1/Cip1 expression at 50 to 200 nM after 24 hrs by Western blot analysis. Format: functional, cell-based. Summed up: (§3)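 Cells (1,500,000 per well) grown 12 h, then drug-treated as specified. Lysed in RIPA buffer, sonicated, centrifuged, protein normalized by BCA. Run on 4–12% Bis-Tris gels in MES, transferred, probed overnight at 4 °C with primary antibodies at 1/1000. Actin served as reference for LC3-II quantitation.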
Background: In western blotting, separated proteins are transferred to a membrane and probed.

In assay [11] the test system is MV4-11. The experiment in a line: Down regulation of FTL3 in human MV4-11 cells harboring wild type p53/FLT3-ITD mutant at 50 to 200 nM after 24 hrs by Western blot analysis. Format: functional, cell-based. Put shortly:
as §3

Assay [12] deals with 72 kDa type IV collagenase (Homo sapiens) (UniProt P08253). In words: Inhibition of MMP-2 (unknown origin) at 10 to 50 uM incubated for 10 to 15 mins and measured after 2 hrs by fluorescence based assay. Summed up:
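MMP-2/MMP-9 in activation buffer with test agent (final 50 and 10 μM), 10–15 min incubation, then fluorogenic substrate added. Incubated 2 h at 37 °C; fluorescence read at 320/405 nm. Kit MMP inhibitor was the positive control.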

Assay [13] deals with MV4-11. The experiment in a line: Antiproliferative activity agaisnt human MV4-11 cells expressing wild type p53/FLT3-ITD mutant assessed as cell death at 10 uM after 48 hrs by CellTiter-blue assay. Format: functional, cell-based.
Assay [14] relates to SR. The experiment in a line: Antiproliferative activity against human SR cells assessed as reduction in cell viability after 48 hrs by CellTiter-Blue assay. Format: functional. The note with it: read-out: LC50 (the source's name). Put shortly: as §2
Assay [15] concerns EKVX. In words: Antiproliferative activity against human EKVX cells assessed as reduction in cell viability after 48 hrs by CellTiter-Blue assay. Format: functional. As to conditions: read-out: LC50 (the source's name). Put shortly: as §1
Assay [16] has as its system IGROV-1. The experiment in a line: Antiproliferative activity against human IGROV1 cells assessed as reduction in cell viability after 48 hrs by CellTiter-Blue assay. The format is functional. As to conditions: IGROV-1, 48 h, read-out: LC50 (the source's name). Summed up: as §1
Assay [17] concerns OVCAR-4. The experiment in a line: Antiproliferative activity against human OVCAR4 cells assessed as reduction in cell viability after 48 hrs by CellTiter-Blue assay. The format is functional. As to conditions: OVCAR-4, 48 h, read-out: LC50 (the source's name). Put shortly: as §1
The test system of assay [18] is SK-MEL-2. In words: Antiproliferative activity against human SK-MEL-2 cells assessed as reduction in cell viability after 48 hrs by CellTiter-Blue assay. As to conditions: SK-MEL-2, 48 h, read-out: LC50 (the source's name). The format is functional. Summed up:
as §1

Assay [19] has as its system SF-295. In words: Antiproliferative activity against human SF295 cells assessed as reduction in cell viability after 48 hrs by CellTiter-Blue assay. Format: functional. As to conditions: SF-295, 48 h, read-out: LC50 (the source's name). Summed up: as §1
Assay [20] concerns HL-60. The experiment in a line: Effect on XIAP protein degradation in p53 null human HL60 cells harboring wild type FLT3 at 50 to 200 nM after 24 hrs by Western blot analysis. The format is functional, cell-based. Put shortly:
as §3

The test system of assay [21] is SNB-75. The experiment in a line: Antiproliferative activity against human SNB75 cells assessed as reduction in cell viability after 48 hrs by CellTiter-Blue assay. Format: functional. The note with it: SNB-75, 48 h, read-out: LC50 (the source's name). Summed up: as §2
Assay [22] has as its system CCRF-CEM. The experiment in a line: Antiproliferative activity against human CCRF-CEM cells assessed as reduction in cell viability after 48 hrs by CellTiter-Blue assay. Format: functional. As to conditions: read-out: LC50 (the source's name). Summed up:
as §1

Active and inactive are the calls of the source. The calls are words filed in the database; no cut-off is given here. Where only a bound is given, the exact number is not on record here.

Chain of 72 kDa type IV collagenase (Homo sapiens) (P08253 110-660 limits assumed): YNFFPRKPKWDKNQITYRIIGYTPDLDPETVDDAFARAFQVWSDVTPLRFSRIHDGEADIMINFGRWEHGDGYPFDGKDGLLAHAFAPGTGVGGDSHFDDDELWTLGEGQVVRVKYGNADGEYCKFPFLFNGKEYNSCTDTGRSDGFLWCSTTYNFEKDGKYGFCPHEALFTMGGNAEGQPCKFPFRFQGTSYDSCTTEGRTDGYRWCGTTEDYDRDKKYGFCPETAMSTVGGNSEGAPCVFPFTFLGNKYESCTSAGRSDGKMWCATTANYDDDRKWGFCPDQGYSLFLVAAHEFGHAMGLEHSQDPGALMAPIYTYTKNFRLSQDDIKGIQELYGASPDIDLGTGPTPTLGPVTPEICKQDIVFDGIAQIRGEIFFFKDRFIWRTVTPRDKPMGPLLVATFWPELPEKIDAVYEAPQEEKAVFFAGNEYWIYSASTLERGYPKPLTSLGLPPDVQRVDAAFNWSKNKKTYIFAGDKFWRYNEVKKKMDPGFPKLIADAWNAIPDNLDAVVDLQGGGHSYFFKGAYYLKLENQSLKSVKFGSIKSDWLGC
Chain of Histone deacetylase 8 (Q9BY41 whole entry): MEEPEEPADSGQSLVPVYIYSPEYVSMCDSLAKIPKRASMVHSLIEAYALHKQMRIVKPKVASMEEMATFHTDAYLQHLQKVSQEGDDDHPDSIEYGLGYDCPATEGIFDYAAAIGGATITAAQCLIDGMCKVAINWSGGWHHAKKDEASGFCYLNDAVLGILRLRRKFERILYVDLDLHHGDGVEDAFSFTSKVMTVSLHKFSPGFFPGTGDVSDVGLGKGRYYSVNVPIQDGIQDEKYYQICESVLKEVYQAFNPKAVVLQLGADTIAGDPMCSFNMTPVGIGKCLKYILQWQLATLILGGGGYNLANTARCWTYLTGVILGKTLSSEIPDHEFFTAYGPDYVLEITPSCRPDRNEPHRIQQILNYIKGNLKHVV

By IC50 is commonly meant the concentration needed to halve the response being measured. `CCCNNC(=O)/C=C/c1ccc(CNCCc2c(C)[nH]c3ccccc23)cc1.O=C(O)C(F)(F)F`: the CC50 in assay [1], in [2], in [4], in assay [5], in assay [7] and in assay [8] was above 10 µM each time. In addition, the CC50 in [9], in assay [14], in [15], in assay [16], in assay [17] and in assay [18] was above 10 µM in each case. The CC50 in assay [19], in assay [21] and in [22] was above 10 µM each time. In addition, in assay [3], the IC50 came out at 1760 nM. Moreover, the result in assay [6], in assay [10], in assay [11], in [13] and in [20] was Active. Besides, the inhibition entry in [12] is “inactive”.
